In ChEMBL document CHEMBL1128248, “C-9 and N-substituted analogs of cis-(3aR)-(-)-2,3,3a,4,5,9b-hexahydro-3- propyl-1H-benz[e]indole-9-carboxamide: 5-HT1A receptor agonists with various degrees of metabolic stability” (J Med Chem, 1995):
Active and inactive are the calls of the source. The rule behind the calls is not given here.

How the values were obtained:
[1] = target: T1, 5-hydroxytryptamine receptor 1A (Rattus norvegicus, UniProt P19327); assay: In vitro displacement of radioactively labeled ligand [3H]8-OH-DPAT from 5-hydroxytryptamine 1A receptor site in CHO cells; assay type: cell-based
T1 sequence (P19327 whole entry): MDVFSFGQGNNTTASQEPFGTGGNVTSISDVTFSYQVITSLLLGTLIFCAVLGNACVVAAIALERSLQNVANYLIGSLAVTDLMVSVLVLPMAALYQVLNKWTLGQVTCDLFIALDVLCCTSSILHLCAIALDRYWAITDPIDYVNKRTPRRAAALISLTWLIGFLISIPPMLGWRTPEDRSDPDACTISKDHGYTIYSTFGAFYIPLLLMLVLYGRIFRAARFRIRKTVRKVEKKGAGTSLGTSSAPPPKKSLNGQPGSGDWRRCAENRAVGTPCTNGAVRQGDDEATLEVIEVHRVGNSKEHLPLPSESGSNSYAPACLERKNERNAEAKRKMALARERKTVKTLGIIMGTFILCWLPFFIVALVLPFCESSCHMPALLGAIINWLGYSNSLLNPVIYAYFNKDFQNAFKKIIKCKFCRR

Rattus norvegicus [2] = assay: postsynaptic effects was assessed by the increase in the locomotor activity (reversal of reserpine induced hypokinesia) during a 30 min period after subcutaneous administration using photocell motility meters at the dose of 50(micro M/kg); assay type: ADME, organism-based; settings: in vivo, sc, 0.5 h
Outline: (§1)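 Reserpine 5 mg/kg sc was given 18 h before testing to male Sprague–Dawley rats. Test drug was given sc in the neck, and rats were placed singly in photocell motility meters. Accumulated counts were recorded over 30 min (mean, n = 4), with gross behaviour observed throughout. Student's t test was applied.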

Rattus norvegicus [3] = assay: In vivo effects on DA (dopamine) synthesis in corps striatum was reported after subcutaneous administration to reserpinized rats; inactive at a dose of 50; assay type: functional, organism-based
Outline: (§2)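 Male Sprague–Dawley rats (200–300 g) given reserpine 5 mg/kg sc 18 h before; compounds sc in neck region, 5 mL/kg. DOPA accumulation in striatum or cortex measured by HPLC with electrochemical detection.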

Rattus norvegicus [4] = assay: in vivo effects on DA (dopamine) synthesis in cortex was reported after subcutaneous administration to reserpinized rats; inactive at a dose of 50; assay type: functional, organism-based; outline: as §2
Rattus norvegicus [5] = assay: (§3) 5-HTP accumulation in limbic system was determined in vivo; assay type: functional
Outline: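 Male Sprague–Dawley rats (200–300 g) pretreated with reserpine 5 mg/kg sc 18 h beforehand; test drug given sc in neck, 5 mL/kg, neutral pH. 5-HTP in limbic system measured by HPLC with electrochemical detection.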

D(2) dopamine receptor = D(2) dopamine receptor (Rattus norvegicus, UniProt P61169); assay: Displacement of [3H]U-86170 from Dopamine receptor D2
Outline: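 Competition binding at cloned D2 receptors expressed in CHO-K1 cells, using the agonist [3H]U86170 (62 Ci/mmol, 2 nM) against 11 dilutions of test compound. IC50 was fitted to a one-site model by nonlinear least squares. Ki was obtained with the Cheng–Prusoff equation.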

Rattus norvegicus [6] = species: Rattus norvegicus; assay: (§4) In vitro metabolic stability of the test compound was evaluated after incubation in the presence of freshly isolated rat hepatocytes; assay type: functional, Hepatocyte; design: reference not given here
Outline: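 Rat hepatocytes were isolated by modified collagenase perfusion and incubated as suspensions (5 million cells/mL) with each compound at three concentrations. Parent loss was followed by HPLC. Initial rates gave apparent Vmax and Km by direct linear plot, with CLint = Vmax/Km. Stability is expressed relative to a reference compound incubated at the same time.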

Rattus norvegicus [7] = species: Rattus norvegicus; assay: as §4; assay type: ADME, Hepatocyte
Outline: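 Rat hepatocytes were prepared by a modified collagenase perfusion method. Each compound was incubated at three concentrations in suspension at 5 million cells/mL. Initial rates were analysed by direct linear plot to give apparent Vmax and Km, and CLint = Vmax/Km. Rates were measured by HPLC and expressed relative to a reference compound incubated at the same time.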

Rattus norvegicus [8] = assay: in vivo effects on DA (dopamine) synthesis in cortex was reported after subcutaneous administration to reserpinized rats; assay type: functional, organism-based
Rattus norvegicus [9] = assay: In vivo effects on DA (dopamine) synthesis in corps striatum was reported after subcutaneous administration to reserpinized rats; I = inactive at highest dose 45 umol/kg; assay type: functional, organism-based
Rattus norvegicus [10] = assay: postsynaptic effects was assessed by the increase in the locomotor activity (reversal of reserpine induced hypokinesia) during a 30 min period after subcutaneous administration using photocell motility meters at the dose of 0.2 (mic roM/kg); assay type: functional; outline: as §1
Rattus norvegicus [11] = assay: postsynaptic effects was assessed by the increase in the locomotor activity (reversal of reserpine induced hypokinesia) during a 30 min period after subcutaneous administration using photocell motility meters at the dose of 12.5(mic roM/kg); assay type: ADME, organism-based; settings: in vivo, sc, 0.5 h; outline: as §1
Rattus norvegicus [12] = assay: in vivo effects on DA (dopamine) synthesis in cortex was reported after subcutaneous administration to reserpinized rats; inactive at a dose of 3.1; assay type: functional, organism-based
Rattus norvegicus [13] = assay: In vivo effects on DA (dopamine) synthesis in corps striatum was reported after subcutaneous administration to reserpinized rats; inactive at a dose of 3.1; assay type: functional, organism-based
Rattus norvegicus [14] = assay: as §3; assay type: functional; remark: listed apart in the source
Outline: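 Male Sprague–Dawley rats (200–300 g), pretreated with reserpine 5 mg/kg sc 18 h before. Test drug given sc. 5-HTP measured in limbic brain tissue by HPLC with electrochemical detection. Dose–response curves were built from four to six dose levels (n = 4) for each substance and brain area. ED50 reported in μmol/kg sc.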

Rattus norvegicus [15] = assay: postsynaptic effect was assessed by the increase in the locomotor activity (reversal of reserpine induced hypokinesia) during a 30 min period after subcutaneous administration using photocell motility meters at the dose of 3.1 uM/kg; assay type: ADME, organism-based; settings: in vivo, sc, 0.5 h; outline: as §1

D(2) dopamine receptor, sequence (P61169 whole entry): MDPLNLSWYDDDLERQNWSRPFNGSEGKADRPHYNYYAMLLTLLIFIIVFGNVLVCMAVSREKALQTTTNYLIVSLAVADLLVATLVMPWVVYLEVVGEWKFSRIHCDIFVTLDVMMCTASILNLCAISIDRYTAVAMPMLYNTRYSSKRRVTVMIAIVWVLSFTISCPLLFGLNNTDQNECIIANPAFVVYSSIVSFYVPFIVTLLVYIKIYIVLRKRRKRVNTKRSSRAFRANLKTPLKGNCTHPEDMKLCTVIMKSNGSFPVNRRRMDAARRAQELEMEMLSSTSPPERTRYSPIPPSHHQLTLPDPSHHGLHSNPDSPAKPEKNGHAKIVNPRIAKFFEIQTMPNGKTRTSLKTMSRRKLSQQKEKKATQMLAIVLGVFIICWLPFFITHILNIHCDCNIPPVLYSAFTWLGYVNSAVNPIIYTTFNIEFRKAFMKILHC

Compound | Ki [1] [nM] | Ki (D(2) dopamine receptor) [nM] | Metabolic stability (Rattus norvegicus [6]) | also measured
NC(=O)c1cccc2c1[C@@H]1CCN(CC3CC3)[C@@H]1CC2 | 8.3 | > 1000 | 0.5 | Locomotor activity (Rattus norvegicus [2]): 32; ED50 (Rattus norvegicus [3]): inactive; ED50 (Rattus norvegicus [4]): inactive; ED50 (Rattus norvegicus [5]): 1 µmol/kg
CN1CC[C@H]2c3c(cccc3C(N)=O)CC[C@H]21 | – | > 1000 | 4.9 | Locomotor activity (Rattus norvegicus [2]): 23; ED50 (Rattus norvegicus [3]): inactive; ED50 (Rattus norvegicus [4]): inactive; ED50 (Rattus norvegicus [5]): 17.6 µmol/kg
C=CCCN1CC[C@H]2c3c(cccc3C(N)=O)CC[C@H]21 | 82 | > 1000 | 0.33 | –
ClCCCN1CC[C@H]2c3c(Br)cccc3CC[C@H]21 | 12 | 73 | – | –
CCCCN1CC[C@H]2c3c(cccc3C(N)=O)CC[C@H]21 | 83 | > 1000 | 0.3 | –
NC(=O)c1cccc2c1[C@@H]1CCN(CCCCl)[C@@H]1CC2 | 15 | > 1000 | – | Metabolic stability (Rattus norvegicus [7]): 0.22
C=CCCN1CC[C@H]2c3c(Br)cccc3CC[C@H]21 | 34 | 55 | – | –
Brc1cccc2c1[C@@H]1CCN(CC3CC3)[C@@H]1CC2 | 4.7 | 119 | – | –
CCCN(CCC)C1CCc2cccc(O)c2C1 (stereo not given) [8-OH-DPAT] | – | 86 | – | ED50 (Rattus norvegicus [5]): 0.052 µmol/kg; Metabolic stability (Rattus norvegicus [7]): 0.16; ED50 (Rattus norvegicus [8]): inactive; ED50 (Rattus norvegicus [9]): inactive; Locomotor activity (Rattus norvegicus [10]): 66
CN1CC[C@H]2c3c(Br)cccc3CC[C@H]21 | 24 | 41 | – | –
C=CCN1CC[C@H]2c3c(Br)cccc3CC[C@H]21 | 1 | 3.2 | – | –
COCCN1CC[C@H]2c3c(cccc3C(N)=O)CC[C@H]21 | 129 | > 1000 | 0.58 | –
C#CCN1CC[C@H]2c3c(cccc3C(N)=O)CC[C@H]21 | 48 | > 1000 | 0.37 | –
FCCCN1CC[C@H]2c3c(Br)cccc3CC[C@H]21 | 4.7 | 47 | – | –
CCCN1CC[C@H]2c3c(cccc3C(=O)NCc3ccccc3)CC[C@H]21 | 22 | > 1000 | 0.16 | ED50 (Rattus norvegicus [3]): inactive; ED50 (Rattus norvegicus [4]): inactive; ED50 (Rattus norvegicus [5]): 7 µmol/kg; Locomotor activity (Rattus norvegicus [11]): 41
CCCN1CC[C@H]2c3c(cccc3C(=O)C(C)C)CC[C@H]21 | 1.2 | 62 | 0.8 | ED50 (Rattus norvegicus [12]): inactive; ED50 (Rattus norvegicus [13]): inactive; ED50 (Rattus norvegicus [14]): 0.025 µmol/kg; Locomotor activity (Rattus norvegicus [15]): 450
